Test results: ChEMBL document CHEMBL5356931, “Medicinal chemistry approaches to target the MNK-eIF4E axis in cancer” (RSC Med Chem, 2023)
pIC50, pKd: −log10 of the molar value. In brackets after ≈: the same amount, converted by molar mass.

Columns and labels:
[1] = target: T1, Eukaryotic translation initiation factor 4E (Homo sapiens, UniProt P06730); assay: Binding affinity to eIF4E (unknown origin) assessed as dissociation constant
[2] = target: T1, Eukaryotic translation initiation factor 4E; assay: Inhibition of eIF4E phosphorylation in human HeLa cells; type: cell-based
[3] = Drug exposure in mouse at 5 mg/kg,po; type: ADME, organism-based; design: dose 5 mg/kg, route po; settings: in vivo
Procedure, shortened: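 Mice received a single oral dose of 5 mg kg⁻¹. Exposure was described by oral bioavailability F (%), Cmax (ng mL⁻¹) and AUC0−t (last) (ng h mL⁻¹).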

[4] = target: MAP kinase-interacting serine/threonine-protein kinase 1 (Homo sapiens) (UniProt Q9BUB5); assay: Inhibition of MNK1 (unknown origin) relative to control; settings: concentration not given here
[5] = target: T2, Receptor-type tyrosine-protein kinase FLT3 (Homo sapiens, UniProt P36888); assay: Inhibition of FLT3 (unknown origin)
T2 sequence (P36888 whole entry): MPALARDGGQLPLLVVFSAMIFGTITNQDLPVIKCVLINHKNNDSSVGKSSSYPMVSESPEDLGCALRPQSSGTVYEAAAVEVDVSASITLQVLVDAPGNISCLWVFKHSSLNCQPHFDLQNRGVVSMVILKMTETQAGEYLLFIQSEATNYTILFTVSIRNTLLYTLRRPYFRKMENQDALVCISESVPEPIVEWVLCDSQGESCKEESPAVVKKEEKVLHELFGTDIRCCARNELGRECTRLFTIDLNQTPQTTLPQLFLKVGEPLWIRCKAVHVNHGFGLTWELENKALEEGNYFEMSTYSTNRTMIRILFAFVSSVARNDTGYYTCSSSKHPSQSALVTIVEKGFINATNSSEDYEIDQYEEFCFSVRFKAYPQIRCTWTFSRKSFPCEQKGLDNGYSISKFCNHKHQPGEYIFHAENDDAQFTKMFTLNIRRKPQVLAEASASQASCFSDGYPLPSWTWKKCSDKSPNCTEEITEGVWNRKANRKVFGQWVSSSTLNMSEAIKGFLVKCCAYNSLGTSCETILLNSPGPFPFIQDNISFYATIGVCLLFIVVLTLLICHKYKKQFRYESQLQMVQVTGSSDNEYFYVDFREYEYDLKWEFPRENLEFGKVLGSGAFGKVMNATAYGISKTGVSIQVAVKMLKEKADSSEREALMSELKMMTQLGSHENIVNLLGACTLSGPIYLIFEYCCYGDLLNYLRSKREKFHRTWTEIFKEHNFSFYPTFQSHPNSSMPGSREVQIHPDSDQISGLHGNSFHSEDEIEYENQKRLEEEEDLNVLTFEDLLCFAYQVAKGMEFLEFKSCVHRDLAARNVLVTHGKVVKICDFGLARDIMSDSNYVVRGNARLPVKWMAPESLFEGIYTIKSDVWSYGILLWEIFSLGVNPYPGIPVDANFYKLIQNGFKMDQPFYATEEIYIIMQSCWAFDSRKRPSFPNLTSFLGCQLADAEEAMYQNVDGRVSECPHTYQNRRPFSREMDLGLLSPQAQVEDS

[6] = target: Proto-oncogene tyrosine-protein kinase receptor Ret (Homo sapiens, UniProt P07949); assay: Inhibition of RET (unknown origin)
[7] = target: T3, Tyrosine-protein kinase ABL1 (Homo sapiens, UniProt P00519); assay: Inhibition of ABL1 (unknown origin) relative to control; settings: concentration not given here
[8] = target: Vascular endothelial growth factor receptor 2 (Homo sapiens, UniProt P35968); assay: Inhibition of VEGFR2 (unknown origin)
[9] = Solubility of the compound; type: physicochemical
[10] = target: T3, Tyrosine-protein kinase ABL1; assay: Inhibition of ABL1 (unknown origin)
[11] = target: MAP kinase-interacting serine/threonine-protein kinase 2 (Homo sapiens, UniProt Q9HBH9); assay: Inhibition of MNK2 (unknown origin)
[12] = Half life in CD-1 mouse at 5 mg/kg, iv; type: ADME, organism-based, CD1; settings: in vivo
[13] = Solubility of compound at pH 7.4; type: physicochemical; settings: buffer
K562 [14] = assay: animal or person; settings: Mus musculus, K562, read-out: TGI
K562 [15] = assay: animal or person; settings: Mus musculus, K562, read-out: TGI; remark: listed apart in the source

T3 sequence (P00519 whole entry): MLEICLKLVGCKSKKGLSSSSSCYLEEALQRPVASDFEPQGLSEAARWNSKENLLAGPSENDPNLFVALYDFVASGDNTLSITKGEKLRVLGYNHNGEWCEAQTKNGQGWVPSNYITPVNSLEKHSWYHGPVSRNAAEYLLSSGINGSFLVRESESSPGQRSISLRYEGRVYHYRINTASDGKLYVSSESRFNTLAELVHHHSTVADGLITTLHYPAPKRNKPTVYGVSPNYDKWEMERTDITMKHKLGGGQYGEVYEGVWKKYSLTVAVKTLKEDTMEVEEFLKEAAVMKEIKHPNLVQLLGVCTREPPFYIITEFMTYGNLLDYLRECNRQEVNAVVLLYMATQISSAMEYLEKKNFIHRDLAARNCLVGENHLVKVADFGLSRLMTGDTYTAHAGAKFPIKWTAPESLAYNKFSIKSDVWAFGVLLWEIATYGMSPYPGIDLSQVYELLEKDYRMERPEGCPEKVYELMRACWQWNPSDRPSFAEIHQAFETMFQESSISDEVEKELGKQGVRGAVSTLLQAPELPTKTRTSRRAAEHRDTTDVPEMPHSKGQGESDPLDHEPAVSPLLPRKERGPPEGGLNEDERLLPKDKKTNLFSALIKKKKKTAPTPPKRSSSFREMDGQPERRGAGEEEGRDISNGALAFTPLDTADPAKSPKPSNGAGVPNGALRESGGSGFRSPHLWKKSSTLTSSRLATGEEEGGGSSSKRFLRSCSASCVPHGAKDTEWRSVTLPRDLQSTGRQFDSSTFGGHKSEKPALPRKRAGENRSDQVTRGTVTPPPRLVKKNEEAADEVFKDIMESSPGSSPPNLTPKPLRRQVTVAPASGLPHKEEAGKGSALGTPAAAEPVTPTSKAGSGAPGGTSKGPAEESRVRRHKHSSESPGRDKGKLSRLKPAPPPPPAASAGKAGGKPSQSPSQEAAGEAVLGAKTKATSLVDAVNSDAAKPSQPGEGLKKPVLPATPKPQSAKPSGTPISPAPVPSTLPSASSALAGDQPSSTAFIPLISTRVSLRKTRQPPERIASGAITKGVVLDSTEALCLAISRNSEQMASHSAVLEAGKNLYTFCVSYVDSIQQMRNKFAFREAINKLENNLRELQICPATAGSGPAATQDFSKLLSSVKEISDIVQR
T1 sequence (P06730 whole entry): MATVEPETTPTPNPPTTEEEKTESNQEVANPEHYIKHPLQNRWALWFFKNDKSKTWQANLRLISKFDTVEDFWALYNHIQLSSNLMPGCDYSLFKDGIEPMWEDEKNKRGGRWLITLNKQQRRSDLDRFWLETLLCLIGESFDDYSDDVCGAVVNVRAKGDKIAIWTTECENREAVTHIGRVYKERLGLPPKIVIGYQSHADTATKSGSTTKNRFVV
Sequence of MAP kinase-interacting serine/threonine-protein kinase 2 (Q9HBH9 whole entry): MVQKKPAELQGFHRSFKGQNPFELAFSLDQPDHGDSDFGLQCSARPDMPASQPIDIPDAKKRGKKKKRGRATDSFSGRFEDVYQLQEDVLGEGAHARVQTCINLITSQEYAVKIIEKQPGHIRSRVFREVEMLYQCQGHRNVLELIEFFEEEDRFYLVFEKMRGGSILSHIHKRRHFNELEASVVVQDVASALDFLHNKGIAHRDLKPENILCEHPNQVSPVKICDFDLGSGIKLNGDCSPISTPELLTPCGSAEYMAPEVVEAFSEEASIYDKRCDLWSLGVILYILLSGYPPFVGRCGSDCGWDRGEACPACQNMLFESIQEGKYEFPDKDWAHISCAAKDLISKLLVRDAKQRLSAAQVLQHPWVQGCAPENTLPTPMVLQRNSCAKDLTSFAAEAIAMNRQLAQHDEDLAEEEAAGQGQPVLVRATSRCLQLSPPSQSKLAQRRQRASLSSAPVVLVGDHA
Sequence of MAP kinase-interacting serine/threonine-protein kinase 1 (Homo sapiens) (Q9BUB5 whole entry, looked up): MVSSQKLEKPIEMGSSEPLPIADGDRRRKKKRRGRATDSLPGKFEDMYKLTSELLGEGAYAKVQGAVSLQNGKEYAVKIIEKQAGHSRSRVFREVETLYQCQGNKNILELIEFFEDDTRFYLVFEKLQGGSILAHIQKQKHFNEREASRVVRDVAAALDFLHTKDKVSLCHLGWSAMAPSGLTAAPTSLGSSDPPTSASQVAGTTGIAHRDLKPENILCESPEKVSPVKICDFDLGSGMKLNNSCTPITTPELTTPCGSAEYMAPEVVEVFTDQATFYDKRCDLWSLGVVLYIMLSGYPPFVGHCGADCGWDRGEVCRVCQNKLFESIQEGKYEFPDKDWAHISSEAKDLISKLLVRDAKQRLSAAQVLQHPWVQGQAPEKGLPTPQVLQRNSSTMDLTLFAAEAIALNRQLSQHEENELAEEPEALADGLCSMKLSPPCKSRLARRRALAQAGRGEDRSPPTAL
Sequence of Vascular endothelial growth factor receptor 2 (P35968 whole entry): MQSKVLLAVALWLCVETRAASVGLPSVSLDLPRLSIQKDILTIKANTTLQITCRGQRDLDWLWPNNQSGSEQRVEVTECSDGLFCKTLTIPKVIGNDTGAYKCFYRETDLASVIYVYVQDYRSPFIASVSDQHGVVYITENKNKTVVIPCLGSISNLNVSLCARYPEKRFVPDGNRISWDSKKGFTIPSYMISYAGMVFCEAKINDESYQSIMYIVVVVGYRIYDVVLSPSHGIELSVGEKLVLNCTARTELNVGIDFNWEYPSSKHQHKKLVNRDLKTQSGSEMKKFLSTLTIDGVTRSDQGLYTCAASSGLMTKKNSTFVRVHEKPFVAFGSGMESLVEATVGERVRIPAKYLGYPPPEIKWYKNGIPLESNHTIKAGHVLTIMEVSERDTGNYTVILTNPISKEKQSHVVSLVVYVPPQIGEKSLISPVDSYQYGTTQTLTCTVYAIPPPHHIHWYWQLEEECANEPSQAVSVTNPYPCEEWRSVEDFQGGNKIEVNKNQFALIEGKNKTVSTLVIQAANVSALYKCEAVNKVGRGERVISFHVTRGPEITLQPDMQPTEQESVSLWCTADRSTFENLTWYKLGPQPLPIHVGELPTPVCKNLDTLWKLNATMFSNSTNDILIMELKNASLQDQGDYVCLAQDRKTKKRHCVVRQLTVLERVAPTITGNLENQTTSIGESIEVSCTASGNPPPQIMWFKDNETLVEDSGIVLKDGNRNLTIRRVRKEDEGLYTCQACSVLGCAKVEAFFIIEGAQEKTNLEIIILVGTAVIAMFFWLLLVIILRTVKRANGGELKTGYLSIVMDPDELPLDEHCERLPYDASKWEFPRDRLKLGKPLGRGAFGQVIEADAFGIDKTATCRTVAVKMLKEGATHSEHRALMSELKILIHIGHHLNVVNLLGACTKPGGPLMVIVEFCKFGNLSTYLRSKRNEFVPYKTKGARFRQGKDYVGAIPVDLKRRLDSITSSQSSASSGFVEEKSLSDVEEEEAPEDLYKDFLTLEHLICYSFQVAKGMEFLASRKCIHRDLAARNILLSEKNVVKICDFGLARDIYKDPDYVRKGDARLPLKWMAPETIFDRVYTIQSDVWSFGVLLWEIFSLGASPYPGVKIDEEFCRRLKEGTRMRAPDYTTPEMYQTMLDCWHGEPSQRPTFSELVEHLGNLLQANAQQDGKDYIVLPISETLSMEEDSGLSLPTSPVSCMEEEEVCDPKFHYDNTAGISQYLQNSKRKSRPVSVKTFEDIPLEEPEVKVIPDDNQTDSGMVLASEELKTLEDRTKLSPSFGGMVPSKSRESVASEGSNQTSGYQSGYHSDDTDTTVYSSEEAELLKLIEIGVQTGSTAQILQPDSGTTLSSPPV
Sequence of Proto-oncogene tyrosine-protein kinase receptor Ret (P07949 whole entry): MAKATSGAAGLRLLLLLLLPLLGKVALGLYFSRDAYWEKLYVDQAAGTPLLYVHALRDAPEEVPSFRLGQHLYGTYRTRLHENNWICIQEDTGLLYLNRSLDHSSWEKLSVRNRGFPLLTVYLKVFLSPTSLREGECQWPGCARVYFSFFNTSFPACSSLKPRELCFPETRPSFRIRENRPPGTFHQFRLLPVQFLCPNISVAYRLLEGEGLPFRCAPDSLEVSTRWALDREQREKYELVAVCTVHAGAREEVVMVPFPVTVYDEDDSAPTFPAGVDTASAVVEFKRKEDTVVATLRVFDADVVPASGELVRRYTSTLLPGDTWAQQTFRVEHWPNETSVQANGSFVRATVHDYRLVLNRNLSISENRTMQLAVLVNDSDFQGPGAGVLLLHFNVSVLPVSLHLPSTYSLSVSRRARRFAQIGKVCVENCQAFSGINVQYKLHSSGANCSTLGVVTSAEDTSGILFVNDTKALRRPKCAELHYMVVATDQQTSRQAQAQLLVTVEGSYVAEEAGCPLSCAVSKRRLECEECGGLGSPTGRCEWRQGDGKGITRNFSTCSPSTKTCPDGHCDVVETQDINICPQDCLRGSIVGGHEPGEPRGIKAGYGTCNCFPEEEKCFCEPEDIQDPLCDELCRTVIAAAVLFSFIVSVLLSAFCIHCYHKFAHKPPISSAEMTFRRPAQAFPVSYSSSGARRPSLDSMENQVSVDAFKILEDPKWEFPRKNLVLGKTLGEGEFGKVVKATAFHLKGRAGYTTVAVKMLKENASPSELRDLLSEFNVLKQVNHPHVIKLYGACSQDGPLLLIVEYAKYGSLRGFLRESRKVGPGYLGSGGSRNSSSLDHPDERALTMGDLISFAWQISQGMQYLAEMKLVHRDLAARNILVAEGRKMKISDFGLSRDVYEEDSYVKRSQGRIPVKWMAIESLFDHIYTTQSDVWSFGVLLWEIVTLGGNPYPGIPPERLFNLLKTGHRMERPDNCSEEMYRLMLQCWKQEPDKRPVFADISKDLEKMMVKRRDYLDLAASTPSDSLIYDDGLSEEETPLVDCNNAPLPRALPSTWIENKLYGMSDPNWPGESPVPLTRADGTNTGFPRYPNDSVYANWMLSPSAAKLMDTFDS

With `NC(=O)c1ncn([C@@H]2O[C@H](CO)[C@@H](O)[C@H]2O)n1` [RIBAVIRIN] as the compound, how does the pKd [1] read?
The pKd was 5.08.

With `CC(C)Oc1cc(-c2cncc(-c3cnn(C4COC4)c3)c2)ccc1C(N)=O` as the compound, how does the pIC50 [2] read?
The pIC50 was 6.70.

And the AUC [3]?
Its AUC is 2080 ng·h/mL.

And the inhibition [4]?
Its inhibition is over 90%.

With `CN1CCN(Cc2ccc(NC(=O)CNc3ccc(-c4ccc(NC(=O)C5CC5)nc4)cc3F)cc2C(F)(F)F)CC1` as the compound, how does the pIC50 [5] read?
The pIC50 was over 7.62.

What about the pIC50 [2] of the same compound?
The pIC50 was 6.55.

What about the inhibition [4] of the same compound?
The inhibition was over 90%.

What about the pIC50 [6] of the same compound?
The pIC50 was over 7.62.

What about the inhibition [7] of the same compound?
The inhibition was over 90%.

And the pIC50 [8]?
Its pIC50 is over 7.62.

For `CN1CCN(C(=O)c2ccc(-c3cn4c(-c5ccc(O)cc5)cnc4cn3)cc2)CC1`, which solubility [9] is on record?
The solubility was 144 µg/mL (≈ 348 µM).

With `CCN1CCN(Cc2ccc(NC(=O)CNc3ccc(-c4cccnc4)cc3)cc2C(F)(F)F)CC1` as the compound, how does the pIC50 [10] read?
The pIC50 was under 5.00.

With `CN1CCN(C(=O)c2ccc(-c3cn4c(-c5ccc(C(=O)NO)cc5)cnc4cn3)cc2)CC1` as the compound, how does the pIC50 [11] read?
The pIC50 was 7.52.

With `CCN1CCN(Cc2ccc(NC(=O)CNc3ccc(-c4ccc(NC(=O)C5CC5)nc4)cc3)cc2C(F)(F)F)CC1` as the compound, how does the pIC50 [5] read?
Its pIC50 is over 7.62.

And the half-life [12]?
Its half-life is 2.1 h.

What about the pIC50 [6] of the same compound?
Its pIC50 is over 7.62.

What about the pIC50 [8] of the same compound?
Its pIC50 is over 7.62.

Which solubility [9] does the source give for `O=C(c1ccc(-c2cn3c(-c4ccc(O)cc4)cnc3cn2)cc1)N1CCOCC1` here?
Its solubility is 11.5 µg/mL (≈ 28.7 µM).

For `CC(=O)N1CCN(C(=O)c2ccc(-c3cn4c(-c5ccc(O)cc5)cnc4cn3)cc2)CC1`, which solubility [9] is on record?
Its solubility is 144 µg/mL (≈ 326 µM).

With `CCN1CCN(Cc2ccc(NC(=O)COc3ccc(-c4cccnc4)cc3)cc2C(F)(F)F)CC1` as the compound, how does the pIC50 [10] read?
Its pIC50 is under 5.00.

Which solubility [13] does the source give for `CC(C)Oc1cc(-c2cccnc2)ccc1C(N)=O` here?
The solubility was 45 µg/mL (≈ 176 µM).

With `CN1CCN(C(=O)c2ccc(-c3ccc4ncc(-c5ccc(C#N)cc5)n4n3)cc2)CC1` as the compound, how does the pIC50 [11] read?
The pIC50 was 7.52.

Which inhibition in vivo at 25 mg/kg (K562 [14]) does the source give for `N#Cc1ccc(-c2cnc3ccc(-c4ccc(C(=O)N5CCOCC5)cc4)cn23)cc1` [TINODASERTIB] here?
Its inhibition in vivo at 25 mg/kg is 107%.

What about the inhibition in vivo at 50 mg/kg (K562 [15]) of the same compound?
Its inhibition in vivo at 50 mg/kg is 110%.
